According to ChEMBL document CHEMBL1124932, “Synthesis and antiviral activity of 9-alkoxypurines. 1. 9-(3-Hydroxypropoxy)- and 9-[3-hydroxymethyl)propoxy]purines” (J Med Chem, 1990):
Values belong to the compound of their own block, whether it stands above or below them.

Experiments:
Mus musculus [1] = assay: Concentration of BRL 44385 in blood was determined in female BALB/c mice at 15 min a after of dosing of […]; format: ADME, organism-based; settings: in vivo, 0.25 h
Procedure, shortened: (§1)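 Female Balb/c mice (20 g), fasted 18 h, given a single 0.2 mmol/kg oral gavage dose in 0.1 mL 1% (carboxymethyl)cellulose. Blood drawn by cardiac puncture with heparinised syringes at 15, 60 and 180 min. Equal volumes from three mice pooled per time point. Samples deproteinised with 16% trichloroacetic acid, neutralised with NaHCO3, mixed with 0.4 M NH4OAc (pH 6.0), and analysed by HPLC.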

Mus musculus [2] = assay: Concentration of BRL 44385 in blood was determined in female BALB/c mice at 60 min a after of dosing of […]; format: ADME, organism-based; settings: in vivo, 1 h; procedure, shortened: as §1
MRC5 [3] = assay: Antiviral activity in plaque reduction assay was determined against varicella zoster virus (VZV) in MRC-5 cells.; format: functional, cell-based; settings: Homo sapiens
Vero = assay: Antiviral activity in plaque reduction assay was determined against herpes simplex virus type 1 (HSV-1) in Vero cells.; format: functional, cell-based; settings: Chlorocebus sabaeus
Procedure, shortened: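 Vero monolayers infected with about 50 PFU HSV-1. Compound at various concentrations, present throughout incubation. Stocks 10 mg/mL in Me2SO, diluted in culture medium. Plaques counted when clearly visible, usually 3 days.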

MRC5 [4] = assay: Antiviral activity in plaque reduction assay was determined against herpes simplex virus type 2 (HSV-2) in MRC-5 cells.; format: functional, cell-based; settings: Homo sapiens
Procedure, shortened: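 HSV-2 at about 50 PFU infected onto MRC-5 monolayers. Compound at various concentrations, present throughout incubation. Stocks 10 mg/mL in Me2SO, diluted in culture medium. Plaques counted when clearly visible, usually 1 day.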

Mus musculus [5] = assay: Concentration of BRL 44385 in blood was determined in female BALB/c mice at 60 min after dosing of […]; format: ADME, organism-based; settings: in vivo, 1 h; procedure, shortened: as §1

SMILES: Nc1ncc2ncn(OCCCOC(=O)c3ccccc3)c2n1
concentration (Mus musculus [1]): 46 µM
concentration (Mus musculus [2]): 4 µM

SMILES: Nc1nc(O)c2ncn(OCC3COP(=O)(O)OC3)c2n1 (stereo not drawn)
IC50 (MRC5 [3]): 186 µM
IC50 (Vero): 180 µM
IC50 (MRC5 [4]): 180 µM

SMILES: CC(=O)OCC(COC(C)=O)COn1cnc2cnc(N)nc21
concentration (Mus musculus [1]): 53 µM
concentration (Mus musculus [2]): 10 µM

SMILES: CCOc1nc(N)nc2c1ncn2OCC(CO)CO
concentration (Mus musculus [1]): 37 µM
concentration (Mus musculus [2]): 15 µM

SMILES: Nc1ncc2ncn(OCC(COC(=O)c3ccccc3)COC(=O)c3ccccc3)c2n1
concentration (Mus musculus [1]): 14 µM
concentration (Mus musculus [5]): 9 µM

SMILES: COc1nc(N)nc2c1ncn2OCC(CO)CO
concentration (Mus musculus [1]): 7 µM
concentration (Mus musculus [2]): 8 µM

SMILES: CCCCCC(=O)OCCCOn1cnc2cnc(N)nc21
concentration (Mus musculus [1]): 66 µM
concentration (Mus musculus [2]): 4 µM

SMILES: Nc1nc(N)c2ncn(OCC(CO)CO)c2n1
concentration (Mus musculus [1]): < 2 µM
concentration (Mus musculus [2]): < 2 µM

SMILES: Nc1nc(Cl)c2ncn(OCC(CO)CO)c2n1
concentration (Mus musculus [1]): 11 µM
concentration (Mus musculus [2]): 5 µM

SMILES: Nc1ncc2ncn(OCCCO)c2n1
concentration (Mus musculus [1]): 43 µM
concentration (Mus musculus [2]): 3 µM

SMILES: CCC(=O)OCC(COC(=O)CC)COn1cnc2cnc(N)nc21
concentration (Mus musculus [1]): 49 µM
concentration (Mus musculus [2]): 12 µM

SMILES: Nc1ncc2ncn(OCC(CO)CO)c2n1
concentration (Mus musculus [1]): 31 µM
concentration (Mus musculus [2]): 16 µM

SMILES: CC(C)Oc1nc(N)nc2c1ncn2OCC(CO)CO
concentration (Mus musculus [1]): 29 µM
concentration (Mus musculus [2]): 26 µM

SMILES: Nc1nc2c(ncn2COCCO)c(=O)[nH]1 [ACYCLOVIR]
IC50 (Vero): 6.7 µM
IC50 (MRC5 [4]): 2.5 µM

More lines, main results first:

concentration (Mus musculus [1]): < 2 µM
concentration (Mus musculus [2]): < 2 µM
SMILES: Nc1nc(O)c2ncn(OCCCOC(=O)c3ccccc3)c2n1
IC50 (MRC5 [3]): > 300 µM
IC50 (Vero): 8.5 µM
IC50 (MRC5 [4]): 6.4 µM

concentration (Mus musculus [1]): 3 µM
concentration (Mus musculus [2]): 5 µM
SMILES: CC(=O)OCCCOn1cnc2c(O)nc(N)nc21
IC50 (MRC5 [3]): 45 µM
IC50 (Vero): 16 µM
IC50 (MRC5 [4]): 4.1 µM

concentration (Mus musculus [1]): 8 µM
concentration (Mus musculus [2]): 5 µM
SMILES: Nc1nc(O)c2ncn(OCCCO)c2n1
IC50 (MRC5 [3]): 4.4 µM
IC50 (Vero): 2.1 µM
IC50 (MRC5 [4]): 0.71 µM

concentration (Mus musculus [1]): 2 µM
concentration (Mus musculus [2]): 2 µM
SMILES: Nc1nc(O)c2ncn(OCC(CO)CO)c2n1
IC50 (MRC5 [3]): 11 µM
IC50 (Vero): 5.9 µM
IC50 (MRC5 [4]): 5.9 µM

concentration (Mus musculus [1]): 6 µM
concentration (Mus musculus [2]): < 2 µM
SMILES: CCOc1nc(N)nc2c1ncn2OCCCO

concentration (Mus musculus [1]): 8 µM
concentration (Mus musculus [2]): 3 µM
SMILES: CCCCCC(=O)OCCCOn1cnc2c(O)nc(N)nc21
IC50 (MRC5 [3]): 7.4 µM
IC50 (Vero): 2.1 µM
IC50 (MRC5 [4]): 0.22 µM

concentration (Mus musculus [1]): 45 µM
concentration (Mus musculus [2]): 3 µM
SMILES: CC(=O)OCCCOn1cnc2cnc(N)nc21
